Test results: ChEMBL document CHEMBL1125311, “Inhibition of human leukocyte elastase. 4. Selection of a substituted cephalosporin (L-658,758) as a topical aerosol” (J Med Chem, 1992)

Assays:
Cricetinae gen. sp. [1] = assay: Compound was evaluated in vivo for inhibition of HLE-induced hemorrhage in hamster lung at 100 microg 30 min after administration; format: functional, Cricetulus griseus
Procedure, shortened: (§1)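 Hamster, intratracheal dosing of compound (per animal) 30 min before IT instillation of 50 μg HLE (50 units in Experimental); hemorrhage read 3 h later: lungs lavaged with saline, hemoglobin in lavage measured at 414 nm. Percent inhibition from drug-treated vs vehicle-treated hemorrhage; three animals per dose and time. Titration at 100, 30, 10, 3 μg/animal gives ED50.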

[2] = target: T1, Neutrophil elastase (Homo sapiens) (UniProt P08246)
T1 sequence (whole entry): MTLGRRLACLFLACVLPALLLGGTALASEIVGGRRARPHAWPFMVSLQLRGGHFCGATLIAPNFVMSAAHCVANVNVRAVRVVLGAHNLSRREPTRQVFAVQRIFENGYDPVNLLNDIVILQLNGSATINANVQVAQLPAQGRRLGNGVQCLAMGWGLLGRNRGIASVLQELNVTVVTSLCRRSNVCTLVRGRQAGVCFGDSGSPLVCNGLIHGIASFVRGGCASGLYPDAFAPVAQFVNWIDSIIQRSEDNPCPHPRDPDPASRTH

Cricetinae gen. sp. [3] = assay: Compound was evaluated in vivo for inhibition of HLE-induced hemorrhage in hamster lung at 30 microg 30 min after administration; format: functional, Cricetulus griseus; procedure, shortened: as §1
Cricetinae gen. sp. [4] = assay: Compound was evaluated in vivo for inhibition of HLE-induced hemorrhage in hamster lung at 100 microg, 30 min after administration prior to HLE; format: functional, Cricetulus griseus; procedure, shortened: as §1
Cricetinae gen. sp. [5] = assay: Compound was evaluated in vivo for inhibition of HLE-induced hemorrhage in hamster lung at 200 microg, 4 hr after administration prior to HLE; format: functional, Cricetulus griseus
Procedure, shortened: (§2)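 Hamster duration protocol: 200 μg/animal given intratracheally 60, 120, 180 or 240 min before IT HLE instillation; hemorrhage scored after 3 h as hemoglobin (414 nm) in saline lung lavage, relative to vehicle-treated animals; three animals per point. T50 taken as time at which 50% inhibition is still obtained.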

Cricetinae gen. sp. [6] = assay: Compound was evaluated in vivo for inhibition of HLE-induced hemorrhage in hamster lung at 30microg, 30 min after administration prior to HLE; format: functional, Cricetulus griseus; procedure, shortened: as §1
Cricetinae gen. sp. [7] = assay: Compound was evaluated in vivo for inhibition of HLE-induced hemorrhage in hamster lung at 200 microg, 2 hr after administration prior to HLE; format: functional, Cricetulus griseus; procedure, shortened: as §2
Cricetinae gen. sp. [8] = assay: Compound was evaluated in vivo for inhibition of HLE-induced hemorrhage in hamster lung at 10microg, 30 min after administration prior to HLE; format: functional, Cricetulus griseus; procedure, shortened: as §1
Cricetinae gen. sp. [9] = assay: Compound was evaluated in vivo for lung hemorrhage inhibitory activity at 200 microg, 1 hr after administration prior to HLE; format: functional, Cricetulus griseus; procedure, shortened: as §2
Cricetinae gen. sp. [10] = assay: Compound was evaluated in vivo for inhibition of HLE-induced hemorrhage in hamster lung at 200 microg, 3h after administration prior to HLE; format: functional, Cricetulus griseus; procedure, shortened: as §2
Cricetinae gen. sp. [11] = assay: Compound was evaluated in vivo for inhibition of HLE-induced hemorrhage in hamster lung at 100 microg, 90 min after administration; format: functional, Cricetulus griseus
Cricetinae gen. sp. [12] = assay: Compound was evaluated in vivo for inhibition of HLE-induced hemorrhage in hamster lung at 100 microg, 30 min after administration; format: functional, Cricetulus griseus; procedure, shortened: as §1

Row | SMILES | Inhibition (Cricetinae gen. sp. [1]) | k obs / 1 [2] | Inhibition (Cricetinae gen. sp. [3]) | Inhibition (Cricetinae gen. sp. [4]) | Inhibition (Cricetinae gen. sp. [5]) | Inhibition (Cricetinae gen. sp. [6]) | Inhibition (Cricetinae gen. sp. [7]) | Inhibition (Cricetinae gen. sp. [8]) | Inhibition (Cricetinae gen. sp. [9]) | Inhibition (Cricetinae gen. sp. [10]) | Inhibition (Cricetinae gen. sp. [11]) | Inhibition (Cricetinae gen. sp. [12])
1 | CO[C@H]1C(=O)N2C(C(=O)OC(C)(C)C)=C(CSc3nnnn3CC(=O)O)CS(=O)(=O)[C@H]12 | 89% | 3700 M⁻¹ s⁻¹ | 77% |  |  |  |  |  |  |  |  | 
2 | CO[C@H]1C(=O)N2C(C(=O)N3CC(O)CC3C(=O)O)=C(COC(C)=O)CS(=O)(=O)[C@H]12 (some centres undefined) |  | 900 M⁻¹ s⁻¹ |  | 98% | 17% | 95% | 81% | 78% | 86% | 4% |  | 
3 | CO[C@H]1C(=O)N2C(C(=O)OC(C)(C)C)=C(COC(=O)N[C@@H](Cc3ccccc3)C(=O)O)CS(=O)(=O)[C@H]12 |  | 63900 M⁻¹ s⁻¹ |  |  |  |  |  |  |  |  | 10% | 87%
